According to ChEMBL document CHEMBL2046305, “Discovery of selective menaquinone biosynthesis inhibitors against Mycobacterium tuberculosis” (J Med Chem, 2012):
Values after ≈ are worked out from the molar mass of the structure shown. Active and inactive are the calls of the source. No cut-off for these calls is given here.

Columns and labels:
Staphylococcus aureus [1] = test: Inhibition of Staphylococcus aureus MenA using [3H]farnesyl and DHNA as substrate at 100 uM after 2 hrs
Method in brief: (§1)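 Membrane fraction from mid-log cultures in 7H9/OADC, washed in saline, sonicated in MOPS pH 8/sucrose/MgCl2/2-mercaptoethanol buffer, spun 15,000 g then 200,000 g; the fraction was the enzyme source. DHNA (500 μM stock), MgCl2, 0.1% CHAPS, Tris pH 8, farnesyl diphosphate (200 μM stock) and inhibitor, 2 h at 37 °C. Quenched with 0.1 M AcOH/MeOH, extracted with hexanes, DMMK measured.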

[2] = test system: Mycobacterium tuberculosis; test: Inhibition of Mycobacterium tuberculosis MenA using [3H]farnesyl and DHNA as substrate at 100 uM after 2 hrs; method in brief: as §1
[3] = Inhibition of Mycobacterium tuberculosis MenA using [3H]farnesyl and DHNA as substrate after 2 hrs; method in brief: as §1
Staphylococcus aureus [4] = test: Antibacterial activity against Staphylococcus aureus Seattle 1945 ATCC 25923 by agar plate diffusion method; format: functional
[5] = test system: Mycobacterium tuberculosis; test: Antibacterial activity against Mycobacterium tuberculosis H37Rv ATCC 27294 by microplate alamar blue assay; format: functional
Method in brief: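 Colorimetric microplate assay run under aerobic conditions; growth scored by the colour change of resazurin. Compounds showing at least 90% inhibition in a preliminary screen were retested at lower concentrations to give the MIC.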

[6] = test system: Mycobacterium tuberculosis; test: Antibacterial activity against non-replicating Mycobacterium tuberculosis H37Rv ATCC 27294 by low oxygen recovery assay; format: functional
Escherichia coli [7] = test: Growth inhibition of Escherichia coli Seattle ATCC 25922 at 5 to 10 ug/ml by microplate alamar blue assay; format: functional, organism-based
Escherichia coli [8] = test: Growth inhibition of Escherichia coli Seattle ATCC 25922 at 5 to 10 ug/ml by microplate alamar blue assay in presence of 50 uM VK2; format: functional, organism-based
Method in brief: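 E. coli grown with inhibitor under anaerobic conditions; rescue tested by supplementing with menaquinone (VK2, 50 μM).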

SMILES | inhibition (Staphylococcus aureus [1]) | inhibition [2] | IC50 [3] [µM] | MIC (Staphylococcus aureus [4]) [µg/mL] | MIC [5] [µg/mL] | MIC [6] [µg/mL] | growth inhibition (GI) (Escherichia coli [7]) | growth inhibition (GI) (Escherichia coli [8])
CCCCCC[C@H](O)CN1CCC(COc2ccc(C(=O)c3ccc(Cl)cc3)c(Cl)c2)CC1 | inactive | Active | 3.5 | > 60 | 1.5 (≈ 3.05 µM) | 1.43 (≈ 2.9 µM) | Active | inactive
CCCCCCC[C@@H](O)c1cccc(CN2CCC(COc3cccc(C(=O)c4ccc(Cl)cc4)c3)CC2)c1 | inactive | Active | 20 | > 60 | 12.5 (≈ 22.8 µM) | 1.46 (≈ 2.66 µM) | Active | inactive
COc1ccc(CCN[C@@H](CO)c2cccc(COc3cccc(C(=O)c4ccc(Cl)cc4)c3)c2)cc1 | inactive | Active | 14 | > 60 | 12.5 (≈ 24.2 µM) | 3 (≈ 5.81 µM) | Active | inactive
CCCCCCC[C@@H](O)c1cccc(CN2CCC(COc3cccc(/C(=N\OC)c4ccc(Cl)cc4)c3)CC2)c1 | inactive | Active | 15 | > 60 | 6.25 (≈ 10.8 µM) | 1.43 (≈ 2.48 µM) | Active | inactive
CCCCCCC[C@@H](O)c1cccc(CN2CCC(COc3ccc(/C(=N\OC)c4ccc(Cl)cc4)c(Cl)c3)CC2)c1 | inactive | Active | 15 | > 60 | 12.5 (≈ 20.4 µM) | 5.54 (≈ 9.06 µM) | Active | inactive
CCCCC(CN1CCC(COc2ccc(C(=O)c3ccc(Cl)cc3)c(Cl)c2)CC1)OC(N)=O (racemic) | inactive | Active | 7.5 | > 60 | 3.25 (≈ 6.4 µM) | 2.83 (≈ 5.58 µM) | Active | inactive
CCCCCCC[C@H](O)c1cccc(CN2CCC(COc3ccc(C(=O)c4ccc(Cl)cc4)c(Cl)c3)CC2)c1 | inactive | Active | 15 | > 60 | 12.5 (≈ 21.5 µM) | 1.88 (≈ 3.23 µM) | Active | inactive
CCCCCCC[C@H](O)c1cccc(CN2CCC(COc3cccc(C(=O)c4ccc(Cl)cc4)c3)CC2)c1 | inactive | Active | 25 | > 60 | 12.5 (≈ 22.8 µM) | 1.88 (≈ 3.43 µM) | Active | inactive
CCCC[C@@H](O)CN1CCC(COc2cccc(C(=O)c3ccc(Cl)cc3)c2)CC1 | inactive | Active | 17 | > 60 | 6.2 (≈ 14.4 µM) | 4.91 (≈ 11.4 µM) | Active | inactive
CCCCCCC[C@@H](OC(N)=O)c1cccc(CN2CCC(COc3cccc(C(=O)c4ccc(Cl)cc4)c3)CC2)c1 | inactive | Active | 15 | > 60 | 12.5 (≈ 21.1 µM) | 4.93 (≈ 8.34 µM) | Active | inactive
CO[C@H]1/C=C/O[C@@]2(C)Oc3c(C)c(O)c4c(O)c(c(/C=N/N5CCN(C)CC5)c(O)c4c3C2=O)NC(=O)/C(C)=C\C=C\[C@H](C)[C@H](O)[C@@H](C)[C@@H](O)[C@@H](C)[C@H](OC(C)=O)[C@@H]1C [RIFAMPIN] | – | – | – | – | 0.07 (≈ 0.0851 µM) | – | – | –
